Data: ChEMBL document CHEMBL1811845, “Modulation of GABAA-receptors by honokiol and derivatives: subtype selectivity and structure-activity relationship” (J Med Chem, 2011)

How the values were obtained:
[1] = biological target: T1, GABA-A receptor; GABA-A site (alpha1/beta2 interface) (Homo sapiens, UniProt P14867+P47870); test: Modulation of GABA Aalpha1beta2 receptor expressed in Xenopus laevis oocytes assessed as potentiation of GABA-induced chloride current at holding potential -70 mV by two-microelectrode voltage clamp technique; format: cell-based, Oocyte
T1 sequence (P14867 whole entry): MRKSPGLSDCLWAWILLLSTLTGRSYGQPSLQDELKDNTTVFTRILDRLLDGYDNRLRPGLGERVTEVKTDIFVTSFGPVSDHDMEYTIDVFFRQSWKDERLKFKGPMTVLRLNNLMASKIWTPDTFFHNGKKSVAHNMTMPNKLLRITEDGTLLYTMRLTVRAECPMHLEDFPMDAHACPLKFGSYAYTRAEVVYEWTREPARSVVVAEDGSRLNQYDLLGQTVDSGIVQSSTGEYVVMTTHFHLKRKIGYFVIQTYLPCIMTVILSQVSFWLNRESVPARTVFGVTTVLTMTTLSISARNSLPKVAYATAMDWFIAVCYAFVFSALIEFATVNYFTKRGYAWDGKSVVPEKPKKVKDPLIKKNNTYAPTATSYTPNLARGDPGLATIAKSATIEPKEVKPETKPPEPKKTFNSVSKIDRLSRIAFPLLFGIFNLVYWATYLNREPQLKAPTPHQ
T1 sequence (P47870 whole entry): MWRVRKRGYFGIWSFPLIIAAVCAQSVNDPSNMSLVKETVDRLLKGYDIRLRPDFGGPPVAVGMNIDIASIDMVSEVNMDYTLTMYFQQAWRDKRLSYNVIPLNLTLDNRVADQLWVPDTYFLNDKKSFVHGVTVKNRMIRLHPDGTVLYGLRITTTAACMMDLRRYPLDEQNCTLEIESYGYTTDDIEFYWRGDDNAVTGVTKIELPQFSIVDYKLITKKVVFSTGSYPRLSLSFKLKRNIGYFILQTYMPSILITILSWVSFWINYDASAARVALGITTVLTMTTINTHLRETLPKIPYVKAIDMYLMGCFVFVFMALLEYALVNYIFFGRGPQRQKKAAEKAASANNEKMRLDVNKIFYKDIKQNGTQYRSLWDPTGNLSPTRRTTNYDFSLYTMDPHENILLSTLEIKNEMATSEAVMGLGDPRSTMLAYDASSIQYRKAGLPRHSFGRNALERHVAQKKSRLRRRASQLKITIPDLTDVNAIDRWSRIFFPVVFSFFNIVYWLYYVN
Procedure, shortened: (§1)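 Stage V–VI Xenopus oocytes, defolliculated with 2 mg/mL collagenase, injected with α(1, 2, 3 or 5) and β2 cRNAs mixed 1:1, then kept at 18 °C in ND96 (pH 7.4). Enhancement = I(GABA+compound)/IGABA − 1. Curves were Hill-fitted for EC50. Bath DMSO was at most 0.3%, matched in controls.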

[2] = Modulation of GABA alpha1beta2gamma2s receptor expressed in Xenopus laevis oocytes assessed as potentiation of GABA-induced chloride current at holding potential -70 mV by two-microelectrode voltage clamp technique; format: cell-based; settings: Oocyte
Procedure, shortened: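 Oocytes were injected with α1, β2 and γ2s cRNAs mixed 1:1:10 and stored at 18 °C in ND96 (pH 7.4). GABA was applied at a concentration giving 3–7% of maximal current, determined for each oocyte. Enhancement was taken as (I(GABA+compound)/IGABA) − 1. Concentration–response data were fitted to a Hill equation. Control solutions carried equal DMSO, at most 0.3%.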

[3] = Octanol-water partition coefficient, log P of the compound; format: physicochemical; settings: read-out: logP
[4] = biological target: T2, Gamma-aminobutyric acid receptor subunit alpha-5/beta-2 (Homo sapiens, UniProt P31644+P47870); test: Modulation of GABA Aalpha5beta2 receptor expressed in Xenopus laevis oocytes assessed as potentiation of GABA-induced chloride current at holding potential -70 mV by two-microelectrode voltage clamp technique; format: cell-based, Oocyte; procedure, shortened: as §1
T2 sequence (P47870 whole entry): T1 sequence (P47870 whole entry)
T2 sequence (P31644 whole entry): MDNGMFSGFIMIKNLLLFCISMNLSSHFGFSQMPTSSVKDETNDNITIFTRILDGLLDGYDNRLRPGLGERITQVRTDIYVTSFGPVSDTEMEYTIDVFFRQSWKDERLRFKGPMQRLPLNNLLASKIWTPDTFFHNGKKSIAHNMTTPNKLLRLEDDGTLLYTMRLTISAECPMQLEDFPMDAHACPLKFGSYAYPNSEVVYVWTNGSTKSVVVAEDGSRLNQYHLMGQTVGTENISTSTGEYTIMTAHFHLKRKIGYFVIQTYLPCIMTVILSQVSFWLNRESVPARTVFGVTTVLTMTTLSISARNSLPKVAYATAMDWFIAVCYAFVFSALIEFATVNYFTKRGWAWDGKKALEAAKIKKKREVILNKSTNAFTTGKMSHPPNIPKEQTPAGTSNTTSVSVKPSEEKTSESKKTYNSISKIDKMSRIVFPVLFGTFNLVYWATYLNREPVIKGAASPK

Oocyte [5] = test: Modulation of GABA alpha1beta2gamma2s receptor expressed in Xenopus laevis oocytes assessed as potentiation of GABA-induced chloride current at holding potential -70 mV at 10 uM by two-microelectrode voltage clamp technique relative to GABA; format: cell-based
Oocyte [6] = test: Modulation of GABA alpha1beta2gamma2s receptor expressed in Xenopus laevis oocytes assessed as potentiation of GABA-induced chloride current at holding potential -70 mV at 10 uM by two-microelectrode voltage clamp technique in presence of 1 uM of flumazenil relative to GABA; format: cell-based
[7] = biological target: GABA-A receptor; GABA-A site (alpha1/beta2 interface) (Homo sapiens) (UniProt P14867+P47870); test: Modulation of GABA Aalpha1beta2 receptor expressed in Xenopus laevis oocytes assessed as potentiation of GABA-induced chloride current at holding potential -70 mV at 30 uM by two-microelectrode voltage clamp technique relative to GABA; format: cell-based; settings: Oocyte
Procedure, shortened: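 Single-concentration screen at 30 μM on α1β2 receptors (cRNA 1:1) in Xenopus oocytes. Enhancement was (I(GABA+compound)/IGABA)−1. DMSO was matched in control and test solutions, maximum 0.3% in the bath.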

C=CCc1ccc(O)c(-c2ccc(O)c(CC=C)c2)c1 [HONOKIOL]
EC50 [1]: 39.3 µM | EC50 [2]: 36.2 µM | logP [3]: 5.16 | EC50 [4]: 23.4 µM | Activity (Oocyte [5]): 101% | Activity (Oocyte [6]): 116% | Activity [7]: 376%
